Test results published in ChEMBL document CHEMBL4028867, “Design, Synthesis, and Characterization of N-Oxide-Containing Heterocycles with in Vivo Sterilizing Antitubercular Activity” (J Med Chem, 2017).
pIC50: −log10 of the molar value. Values after ≈ are worked out from the molar mass of the structure shown. Active and inactive are the calls of the source. No cut-off for these calls is given here.

Columns and labels:
[1] = test system: Mycobacterium tuberculosis; assay: Antitubercular activity against replicating stage Mycobacterium tuberculosis H37Rv ATCC 27294 after 7 days by Resazurin microtiter assay; format: functional; conditions: H37Rv ATCC 27294, 168 h
[2] = Selectivity index, ratio of IC50 for human MRC5 cells to IC50 for replicating stage Mycobacterium tuberculosis H37Rv ATCC 27294; format: toxicity; conditions: read-out: Selectivity Index
MRC5 = assay: Cytotoxicity against human MRC5 cells assessed as reduction in cell viability after 24 hrs by fluorescence assay; format: cell-based; conditions: MRC5, 24 h
Procedure, shortened: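 MRC-5 human lung fibroblasts; cytotoxicity reported as IC50.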

[3] = n-Octanol/water partition coefficient, log P of the compound by HPLC analysis; format: physicochemical
Procedure, shortened: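 Log P from n-octanol/water partition coefficient determined by HPLC method.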

[4] = test system: Mycobacterium tuberculosis; assay: Antitubercular activity against dormant stage Mycobacterium tuberculosis H37Rv ATCC 27294 incubated for 10 days in anaerobic condition followed by incubation for 28 hrs in ambient gaseous condition measured after day 11 by two fold serial dilution assay; format: functional
Staphylococcus aureus = assay: Antimicrobial activity against Staphylococcus aureus ATCC 29213 at 200 uM incubated for 16 hrs; format: functional
Candida albicans = assay: Antimicrobial activity against Candida albicans ATCC 10231 at 200 uM incubated for 48 hrs; format: functional
Escherichia coli = assay: Antimicrobial activity against Escherichia coli ATCC 25922 at 200 uM incubated for 16 hrs; format: functional
[5] = test system: Mycobacterium tuberculosis; assay: Growth inhibition of Mycobacterium tuberculosis H37Rv exposed to plasma from BALB/c mouse treated with 20 mg/kg, po administered through microemulsion vehicle as single oral dose per gavage after 4 hrs by Resazurin microtiter assay; format: functional; conditions: read-out: GI
Procedure, shortened: (§1)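 The microemulsion was 10% cholesterol, 10% phosphatidylcholine/sodium oleate/polyoxyl 40 hydrogenated castor oil (3:6:8) and 80% phosphate buffer pH 7.4. Plasma taken at 0.3, 1, 2 or 4 h was tested by REMA for % Mtb growth inhibition, and plasma level was estimated against the in-vitro REMA MIC.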

[6] = test system: Mycobacterium tuberculosis; assay: Growth inhibition of Mycobacterium tuberculosis H37Rv exposed to plasma from BALB/c mouse treated with 20 mg/kg, po administered through carboxymethylcellulose vehicle as single oral dose per gavage after 4 hrs by Resazurin microtiter assay; format: functional; conditions: read-out: GI; procedure, shortened: as §1
[7] = test system: Mycobacterium tuberculosis; assay: Growth inhibition of Mycobacterium tuberculosis H37Rv exposed to plasma from BALB/c mouse treated with 20 mg/kg, po administered through carboxymethylcellulose vehicle as single oral dose per gavage after 1 hr by Resazurin microtiter assay; format: functional; conditions: read-out: GI; procedure, shortened: as §1
[8] = test system: Mycobacterium tuberculosis; assay: Growth inhibition of Mycobacterium tuberculosis H37Rv exposed to plasma from BALB/c mouse treated with 20 mg/kg, po administered through microemulsion vehicle as single oral dose per gavage after 0.3 hrs by Resazurin microtiter assay; format: functional; conditions: read-out: GI; procedure, shortened: as §1
[9] = test system: Mycobacterium tuberculosis; assay: Growth inhibition of Mycobacterium tuberculosis H37Rv exposed to plasma from BALB/c mouse treated with 20 mg/kg, po administered through microemulsion vehicle as single oral dose per gavage after 1 hr by Resazurin microtiter assay; format: functional; conditions: read-out: GI; procedure, shortened: as §1
[10] = test system: Mycobacterium tuberculosis; assay: Antitubercular activity against Mycobacterium tuberculosis H37Rv ATCC 27294 under acidic pH 6 condition; format: functional
[11] = test system: Mycobacterium tuberculosis; assay: Growth inhibition of Mycobacterium tuberculosis H37Rv exposed to plasma from BALB/c mouse treated with 20 mg/kg, po administered through carboxymethylcellulose vehicle as single oral dose per gavage after 2 hrs by Resazurin microtiter assay; format: functional; conditions: read-out: GI; procedure, shortened: as §1
[12] = test system: Mycobacterium tuberculosis; assay: Growth inhibition of Mycobacterium tuberculosis H37Rv exposed to plasma from BALB/c mouse treated with 20 mg/kg, po administered through carboxymethylcellulose vehicle as single oral dose per gavage after 0.3 hrs by Resazurin microtiter assay; format: functional; conditions: read-out: GI; procedure, shortened: as §1
[13] = test system: Mycobacterium tuberculosis; assay: Growth inhibition of Mycobacterium tuberculosis H37Rv exposed to plasma from BALB/c mouse treated with 20 mg/kg, po administered through microemulsion vehicle as single oral dose per gavage after 2 hrs by Resazurin microtiter assay; format: functional; conditions: read-out: GI; procedure, shortened: as §1
[14] = test system: Mycobacterium tuberculosis; assay: Antitubercular activity against Mycobacterium tuberculosis H37Rv ATCC 27294 under normal pH 6.8 condition; format: functional

Compound | MIC90 [1] [µM] | selectivity ratio [2] | pIC50 (MRC5) | logP [3] | further results
N#Cc1c(-c2cccs2)[n+]([O-])c2ccc(C3OCCO3)cc2[n+]1[O-] | 12.1 (≈ 4.13 µg/mL) | 1.4 | 4.76 | 1.9 | 
NNC(=O)c1ccncc1 [ISONIAZID] | 0.1 (≈ 0.0137 µg/mL) |  |  |  | MIC90 [4]: 1.11 µM (≈ 0.152 µg/mL)
NC(=O)c1c(COc2ccccc2/C=N/NC(=O)c2ccncc2)no[n+]1[O-] | 0.42 (≈ 0.161 µg/mL) | 2030 | 3.07 | 1.3 | MIC90 [4]: 7.72 µM (≈ 2.95 µg/mL)
O=C(N/N=C/c1ccc2no[n+]([O-])c2c1)c1ccc([N+](=O)[O-])cc1 | 5.29 (≈ 1.73 µg/mL) |  |  | 0.9 | Activity (Staphylococcus aureus): inactive; Activity (Candida albicans): inactive; Activity (Escherichia coli): inactive
N#Cc1c(-c2ccco2)[n+]([O-])c2ccc(C3OCCO3)cc2[n+]1[O-] | 5.2 (≈ 1.69 µg/mL) | 6.8 | 4.45 | 2 | 
Cc1ccc(-c2c(C#N)[n+]([O-])c3cc(C4OCCO4)ccc3[n+]2[O-])cc1 | 16.5 (≈ 5.76 µg/mL) | 1.1 | 4.76 | 1.6 | 
O=C(N/N=C/c1ccc2no[n+]([O-])c2c1)c1cccc(O)c1 | > 62 |  |  | 1.2 | 
COc1ccc(-c2c(C#N)[n+]([O-])c3cc(C4OCCO4)ccc3[n+]2[O-])cc1 | 12 (≈ 4.38 µg/mL) | 1.2 | 4.82 | 1.4 | 
O=C(N/N=C/c1ccc2no[n+]([O-])c2c1)c1ccccc1 | 8.3 (≈ 2.34 µg/mL) | 15.6 | 3.88 | 2.2 | 
N#Cc1c(-c2ccc(F)cc2)[n+]([O-])c2ccc(C3OCCO3)cc2[n+]1[O-] | 24.3 (≈ 8.59 µg/mL) | 0.9 | 4.66 | 1.3 | 
Nc1cccc(C(=O)N/N=C/c2ccc3no[n+]([O-])c3c2)c1 | 17.8 (≈ 5.29 µg/mL) | 4.6 | 4.09 | 1.4 | 
CO[C@H]1/C=C/O[C@@]2(C)Oc3c(C)c(O)c4c(O)c(c(/C=N/N5CCN(C)CC5)c(O)c4c3C2=O)NC(=O)/C(C)=C\C=C\[C@H](C)[C@H](O)[C@@H](C)[C@@H](O)[C@@H](C)[C@H](OC(C)=O)[C@@H]1C [RIFAMPIN] |  |  |  |  | inhibition in vivo at 20 mg/kg [5]: 91%; inhibition in vivo at 20 mg/kg [6]: 68%; inhibition in vivo at 20 mg/kg [7]: 84%; inhibition in vivo at 20 mg/kg [8]: 66.3%; inhibition in vivo at 20 mg/kg [9]: 63%; MIC90 [10]: 0.02 µM (≈ 0.0165 µg/mL); inhibition in vivo at 20 mg/kg [11]: 62.3%; inhibition in vivo at 20 mg/kg [12]: 73.7%; inhibition in vivo at 20 mg/kg [13]: 76.3%; MIC90 [14]: 0.05 µM (≈ 0.0411 µg/mL)
N#Cc1c(-c2ccccc2)[n+]([O-])c2ccc(/C=N/NC(=O)c3ccncc3)cc2[n+]1[O-] | 39.7 (≈ 16.3 µg/mL) | 0.5 | 4.68 | 1 | 
N#Cc1c(-c2ccccc2)[n+]([O-])c2ccc(C3OCCO3)cc2[n+]1[O-] | 30.8 (≈ 10.3 µg/mL) | 0.9 | 4.50 | 0.7 | 
NC(=O)c1c(COc2ccc(/C=N/NC(=O)c3ccncc3)cc2)no[n+]1[O-] | 0.43 (≈ 0.164 µg/mL) | 2700 | 2.94 | 1.3 | MIC90 [4]: 2.04 µM (≈ 0.78 µg/mL)
O=C(N/N=C/c1ccc2no[n+]([O-])c2c1)c1ccc(O)cc1 | > 62 |  |  | 1.2 | Activity (Staphylococcus aureus): inactive; Activity (Candida albicans): inactive; Activity (Escherichia coli): inactive
O=C(N/N=C/c1ccc2no[n+]([O-])c2c1)c1ccccc1O | > 62 |  |  | 1.3 | 
N#Cc1c(-c2ccc(OC(F)(F)F)cc2)[n+]([O-])c2ccc(C3OCCO3)cc2[n+]1[O-] | 15.4 (≈ 6.46 µg/mL) | 4.3 | 4.18 | 2.2 | 
N#Cc1c(-c2ccc(Cl)cc2)[n+]([O-])c2ccc(C3OCCO3)cc2[n+]1[O-] | 16.2 (≈ 5.99 µg/mL) | 0.8 | 4.90 | 1.8 | 
NC(=O)c1c(COc2cccc(/C=N/NC(=O)c3ccncc3)c2)no[n+]1[O-] | 0.4 (≈ 0.153 µg/mL) | 3200 | 2.89 | 1.3 | MIC90 [4]: 4.2 µM (≈ 1.61 µg/mL)
Nc1ccccc1C(=O)N/N=C/c1ccc2no[n+]([O-])c2c1 | 12.3 (≈ 3.66 µg/mL) | 9.9 | 3.91 | 2 | 
Nc1ccc(C(=O)N/N=C/c2ccc3no[n+]([O-])c3c2)cc1 | 10.7 (≈ 3.17 µg/mL) | 78.9 | 3.08 | 1.2 | Activity (Staphylococcus aureus): inactive; Activity (Candida albicans): inactive; MIC90 [4]: > 10 µM; Activity (Escherichia coli): inactive
CC(C)(C)c1ccc(C(=O)N/N=C/c2ccc3no[n+]([O-])c3c2)cc1 | 3.9 (≈ 1.32 µg/mL) | 6.3 | 4.60 | 3.8 | 
